# High-throughput results from PubChem BioAssay.
# Sampled rows, rich in hits. Any-hit rate of the full collection: about 1.9%.
# FGF22 binding: binders of recombinant human FGF22 by thermal shift. Q9HCT0. SYPRO orange fluorescence; percent of sucrose octasulfate shift, DMSO zero. activity (Tm shift, normalised), % at 9.99 µM. hit rate 1.5% among 340,000. AID 651658;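 active = mean Tm shift, scaled 0 neutral to 100 positive control, at about 1.3% or above, every replicate too, limit read from the data; inconclusive = no clear call, values can overlap the other calls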
# Target sequence (Q9HCT0 whole entry, looked up): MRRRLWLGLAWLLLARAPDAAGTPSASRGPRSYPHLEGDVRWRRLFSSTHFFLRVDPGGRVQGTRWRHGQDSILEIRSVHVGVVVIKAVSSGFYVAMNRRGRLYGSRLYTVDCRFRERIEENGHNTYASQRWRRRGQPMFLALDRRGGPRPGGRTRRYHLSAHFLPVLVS
# Efflux pump inh: blocks antifungal efflux pumps in multiplex yeast assay. S. cerevisiae Candida pump triplex, Nile Red efflux. inhibition, % at 10 µM. hit rate 0.44% among 330,000. AID 485275;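 active = plate passing quality check with inhibition over a set limit, or well fluorescence over plate mean plus 4 SD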;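 also: Nile Red retained in pooled yeast measured as flow cytometry median fluorescence; 0% = buffer negative control and 100% = Enniatin B positive control; higher means more Nile Red kept so more efflux inhibition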
# ARFGAP1 inhibitor: inhibitors of rat ARFGAP1 | Q62848 | hit rate 0.26% among 360,000 | inhibition, % at 16.5 µM | Arfgap1-stimulated ARF1 GTP hydrolysis, GDP FP detection;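 active = inhibition above a per-plate limit, mean inhibition of low control wells plus 3 SD, cut at about 25% in these data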;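 also: 0% = DMSO wells with enzyme and 100% = wells lacking Arfgap1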
# Target sequence (Q62848 1-136 limits assumed): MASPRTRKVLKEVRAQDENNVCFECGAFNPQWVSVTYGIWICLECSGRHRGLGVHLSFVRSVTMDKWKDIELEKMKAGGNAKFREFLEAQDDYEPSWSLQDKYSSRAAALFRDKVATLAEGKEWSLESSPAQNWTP
#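 Material: rat Arfgap1 catalytic domain, aa 1-136; also added: human ARF1(Δ1-17)-GTP substrate; compound dosing: one concentration, 16.5 µM, DMSO 1.26%; incubation: GTP hydrolysis reaction 2 h at 25 °C; measured by: Tracer-displacement fluorescence polarization with EDTA stop, 620/688 nm; evaluation: % inhibition from polarization; repeats: one replicate per compound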
# ASAP1 inh: blocks human ASAP1-stimulated Arf1 GTP hydrolysis; Q9ULH1; GDP FP detection; inhibition, % at 16.5 µM; hit rate 0.19% among 360,000; AID 624377; in the data active = inhibition above about 25%;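 also: 0% = vehicle with enzyme and substrate and 100% = no enzyme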
# Rtt109 HAT inh: inhibitors of Candida albicans Rtt109/Vps75 histone acetyltransferase; Q5AAJ8; purified Rtt109/Vps75, ThioGlo CoA-SH fluorescence, 4 h; inhibition, % at 34.9 µM; hit rate 0.16% among 330,000;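 active = inhibition of at least 50% in every replicate; inconclusive = best replicate reaches 50% inhibition but some replicates fall short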
# Target sequence (Q5AAJ8 whole entry, looked up): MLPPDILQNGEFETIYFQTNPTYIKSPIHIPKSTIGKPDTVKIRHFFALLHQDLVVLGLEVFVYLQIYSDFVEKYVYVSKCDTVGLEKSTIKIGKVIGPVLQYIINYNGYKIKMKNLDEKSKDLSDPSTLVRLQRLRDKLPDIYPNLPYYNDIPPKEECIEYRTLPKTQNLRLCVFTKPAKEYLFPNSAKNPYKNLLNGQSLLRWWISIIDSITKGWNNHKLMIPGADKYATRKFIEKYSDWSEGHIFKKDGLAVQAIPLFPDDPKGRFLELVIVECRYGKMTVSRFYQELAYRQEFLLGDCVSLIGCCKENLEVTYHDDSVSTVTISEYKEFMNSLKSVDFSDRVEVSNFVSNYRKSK
# An asterisk follows results filed as active; u = inconclusive; x = no result shown.
SMILES,FGF22 binding,Efflux pump inh,ARFGAP1 inhibitor,ASAP1 inh,Rtt109 HAT inh
CCN(C(=O)COC(=O)c1ccc(Cl)c(S(=O)(=O)N2CCCCC2)c1)C1CCS(=O)(=O)C1 (configuration not stated),-0.1,0.1,-3.5,2.0,-0.7
Oc1[nH]c2ccc(Br)cc2c1N=NC(=S)Nc1ccc(F)cc1,0.5,-0.4,2.1,-3.3,-5.9
COC(=O)C1C2OC(C(Br)C2Br)C1C(=O)OC (configuration not stated),44.0*,x,10.7,9.2,x
CCCCC(=O)Nc1ccc(C(=O)NCCc2ccc(S(N)(=O)=O)cc2)cc1,42.9*,0.1,8.9,-5.3,-4.6
OC[C@@H]1CN(Cc2ccccc2)C[C@H](n2cnc3c(NCc4ccc(F)cc4)ncnc32)O1,-0.1,x,-4.7,8.1,x
Cc1csc(NC(=O)c2cc(-c3ccncc3)nc3ccccc23)n1,43.8*,0.3,10.6,-6.2,17.9
CC1=C/C(=C(\c2cc(C)c(O)c(Br)c2)c2ccccc2S(=O)(=O)O)C=C(Br)C1=O,-0.2,-0.1,30.2*,18.4,-5.5
COc1ccc(-n2cnc3scc(-c4ccc(OC)c(OC)c4)c3c2=O)cc1,0.0,0.1,-5.7,-2.4,62.5*
C[C@@H]1CCCCO[C@@H](CN(C)S(=O)(=O)c2cccs2)[C@H](C)CN([C@@H](C)CO)C(=O)c2cc(NC(=O)NC3CCCCC3)ccc2O1,0.0,x,x,x,x
C=CCNCC(=O)N1N=C(c2ccc3ccccc3c2)CC1c1ccc(OC)cc1 (configuration not stated),43.0*,0.1,8.6,6.3,u
CC1CCC(NC(=O)C2CCN(S(=O)(=O)c3ccc4nc5c(c(C(=O)O)c4c3)CC(C)CC5)CC2)CC1 (configuration not stated),43.2*,0.0,17.1,6.0,22.9
O=C(CSc1nnc(-c2ccc(S(=O)(=O)N3CCCC3)cc2)o1)NCC1CCCO1 (configuration not stated),42.0,0.1,-4.0,-10.1,9.6
COc1cccc(OCc2nnc(-c3cccs3)o2)c1,43.3*,0.1,4.8,0.3,-2.0
O=C(COC(=O)C1CCCN1C(=O)C12CC3CC(CC(C3)C1)C2)c1ccc(Br)cc1 (configuration not stated),44.4*,0.0,6.3,8.2,0.8
CCn1ncc(Br)c1C(=O)Nc1cccc(C(C)=O)c1,-0.2,0.0,-8.4,-0.5,-10.7
COc1cc(/C=C2\C(=O)N(c3ccccc3)N=C2C)ccc1Oc1ccc([N+](=O)[O-])cc1[N+](=O)[O-],x,0.0,14.3,-7.0,4.8
CCS(=O)(=O)c1c(S(=O)(=O)CC)c2ccccn2c1C(N)=O,42.7,0.3,2.4,-9.0,0.8
Cc1noc(C)c1NC(=O)N(C)C[C@H]1Oc2c(NS(=O)(=O)c3ccc(F)cc3)cccc2C(=O)N([C@@H](C)CO)C[C@@H]1C,-0.1,x,x,x,x
Cc1ccc(C(=O)O/N=C2\CCCc3ccccc32)cc1,x,0.1,7.5,1.5,-2.6
Cc1ccc(O)c(NC(=O)c2noc3c2CCc2ccccc2-3)c1,43.0*,-0.1,-0.9,-8.9,-5.6
COCCSc1nc(N)c(NC(=O)c2ccc(OC)cc2)c(=O)[nH]1,43.0*,0.3,-0.3,-4.5,-12.2
CC(C)NC(=O)C1CCN(C2CCN(C(=O)c3cc4c(s3)CCCCC4)CC2)CC1,0.1,-0.1,-3.9,11.2,14.1
C[C@@H]1CCCCO[C@@H](CN(C)Cc2ccc(C(=O)O)cc2)[C@H](C)CN([C@@H](C)CO)C(=O)c2cc(NS(=O)(=O)c3ccccc3)ccc2O1,0.0,x,x,x,x
CC(C)(C)C(=O)Nc1nnc(SCC(=O)NC2CC2)s1,-0.2,-0.1,-24.1,6.4,0.9
Cc1ccc(/C=N/NC(=O)CSc2nc3nc(C)cc(C)n3n2)cc1,0.1,-0.1,19.4,-9.0,-0.2
SMILES,FGF22 binding,Efflux pump inh,ARFGAP1 inhibitor,ASAP1 inh,Rtt109 HAT inh
CC1(C)OC(=O)N(c2ccccc2)C12C=Cc1cc(Br)ccc1O2 (configuration not stated),x,0.1,-5.2,19.0,53.4*
CCN(C(=O)CSc1nnc(-c2ccc(F)cc2)n1C)C1CCS(=O)(=O)C1 (configuration not stated),43.0*,0.2,-1.1,-13.8,-15.4
CCCCNC(=S)N1CCN(Cc2ccc3c(c2)OCO3)CC1,0.6,0.1,3.4,6.1,10.0
Cc1ccc([N+](=O)[O-])cc1CN1CCN(c2ncc(Cc3ccccc3)cn2)CC1,43.2*,x,-7.1,-4.7,x
COc1cc(/C(C)=N/NC(=O)c2ccc(CSc3nncn3C)cc2)cc(OC)c1OC,43.3*,-0.1,9.8,-14.7,7.8
O=C(CN1CCN(Cc2ccccc2)CC1)NC(=O)NCc1ccco1,x,0.1,-8.4,13.4,4.1
CCOC(=O)Nc1c(Cl)[nH]c(=O)n(C)c1=O,0.2,x,-6.7,3.8,-1.0
CCOc1cc(CNc2ccc(S(N)(=O)=O)cc2)ccc1OCC(=O)NC(C)(C)C,0.1,-0.1,-8.4,-4.6,2.4
Cc1ccccc1OCC(=O)NNC=O,43.0*,0.3,-9.9,-8.2,-4.0
CN(CC(=O)Nc1cccc(F)c1)C(=O)c1cn(-c2ccccc2)nc1-c1cccs1,0.5,2.6,0.1,11.8,5.8
Cn1c(-c2ccc3ccccc3n2)[n+](C)c2ccccc21,0.1,0.0,-6.4,11.3,-4.8
COc1ccc(N(C)S(=O)(=O)c2ccc(Cl)c(C(=O)NCCc3ccc(Cl)cc3)c2)cc1,43.4*,-0.1,5.8,1.6,18.4
CC(C)c1ccc2occ(-c3nn[nH]n3)c(=O)c2c1,44.4*,0.1,-8.8,7.0,-2.1
CSCCC1C(=O)OC2(C)CC(C)(C)NC(=S)N12 (configuration not stated),x,0.0,7.7,5.1,-7.3
CN(C(=O)CS(=O)(=O)Cc1ccccc1Cl)c1ccccc1,43.3*,0.0,3.4,-5.6,-1.9
CCN1C(=O)[C@H]2[C@@H](c3ccc(C)cc3)N3C(=O)N(c4cccc(F)c4)C(=O)[C@@]3(CC)[C@H]2C1=O,-0.1,-0.1,1.1,-1.5,-8.5
COc1ccc(C2C(C(C)=O)=C(O)C(=O)N2c2nccs2)c(OC)c1 (configuration not stated),45.5*,-0.1,-2.8,3.5,-2.2
O=c1oc(-c2ccc(O)c(O)c2)cc2cccc(O)c12,-0.2,-0.1,20.9,-8.9,7.9
Cc1ccc(-c2nc3c4ccccc4ccn3c2Cc2cccc(Cl)c2)cc1,0.0,x,9.6,18.5,x
CC(NC(=O)c1ccccc1F)c1ccccc1 (configuration not stated),0.1,0.0,-10.8,5.6,-3.9
CC(NC(=O)c1ccccc1N)c1ccccc1 (configuration not stated),43.0*,-0.1,-14.5,-6.3,-6.4
CNC[C@H]1Oc2cc(C#CC3CCCCC3)ccc2S(=O)(=O)N([C@H](C)CO)C[C@@H]1C,-0.1,x,x,x,x
CCc1cc(CN2CCOCC2)c(NC(=O)c2ccccc2)s1,43.2*,0.4,9.3,-0.3,5.7
Cc1ccc([C@@H]2CC=C(C(=O)O)[C@H](c3ccc(Cl)cc3)N2S(=O)(=O)c2ccc(C)cc2)cc1,0.6,-0.1,-16.6,2.3,20.5
Cc1cccc(N2CCN(C(=O)CCN3C(=O)C4C5C=CC(C5)C4C3=O)CC2C)c1 (configuration not stated),43.5*,0.0,-7.8,-5.4,20.0
O=S1(=O)N[C@H](Cc2ccccc2)COc2cccc(N3CCCC3)c21,-0.1,x,4.8,-9.6,x
O=C(Nc1ccc(N2CCOCC2)cc1N1CCOCC1)c1ccc([N+](=O)[O-])cc1,x,0.1,-5.2,7.5,-9.8
CCn1c(SCC(=O)N(C)C2CCS(=O)(=O)C2)nnc1-c1ccccc1 (configuration not stated),43.5*,-0.1,-2.3,-11.9,-9.8
